Our source for the inhibition, Activity and viability values is ChEMBL document CHEMBL4304819, “Natural product pectolinarigenin exhibits potent anti-metastatic activity in colorectal carcinoma cells in vitro and in vivo” (2019).

For one test, the system named is SW48. Nature of the test: Antiproliferative activity against human SW48 cells assessed as reduction in cell viability up to 40 uM by MTT assay. The format is functional, cell-based. As to conditions: TDE = time-dependent effect. The procedure, abridged:
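Exponentially growing cells (2–6 × 10^3 per well) seeded in 96-well plates for 24 h, then exposed to 0, 2.5, 5, 10, 20, 40 µM for 24, 48 and 72 h. MTT (5 mg/mL stock) added 2–4 h at 37 °C; formazan dissolved in DMSO, absorbance at 570 nm. Three independent experiments.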

Test [1] has as its system CT26. Nature of the test: Inhibition of colony formation in mouse CT26 cells assessed as reduction in size of colonies up to 40 uM incubated for 24 hrs supplemented with fresh medium containing compound every 3 days for 12 days by crystal violet staining-based microscopic analysis. The format is functional, cell-based. Summed up:
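400–800 cells per well seeded in 6-well plates; after 24 h, PEC (0–40 μM) added. Medium with or without compound replaced every three days for 12 days. Colonies washed in cold PBS, fixed in methanol, stained 15 min with 0.5% crystal violet and counted under a microscope. Mean ± SD of three experiments.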

Test [2] relates to CT26. Nature of the test: Induction of apoptosis in mouse CT26 cells assessed as late apoptotic cells at 10 uM after 48 hrs by Annexin V-FITC/propidium iodide staining-based flow cytometric analysis (reference value: 6.49 %). The format is functional. Summed up:
(§1)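 CT26 cells seeded at 1–2 × 10^5 per well in six-well plates for 24 h, then exposed to PEC (0–40 μM) for 24 or 48 h. Cells harvested, washed twice in cold PBS, stained with Annexin V-FITC/PI and read by flow cytometry. Early apoptotic = Annexin V+ only; late apoptotic = Annexin V+/PI+. Mean ± SD of three experiments.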

In test [3] the test system is CT26. Nature of the test: Induction of apoptosis in mouse CT26 cells assessed as early apoptotic cells at 20 uM after 48 hrs by Annexin V-FITC/propidium iodide staining-based flow cytometric analysis (reference value: 2.84 %). The format is functional. The procedure, abridged: as §1
A general note: In flow cytometry, cells or beads pass a laser one at a time.

Test [4] deals with CT26. Nature of the test: Induction of apoptosis in mouse CT26 cells assessed as necrotic cells at 20 uM after 48 hrs by Annexin V-FITC/propidium iodide staining-based flow cytometric analysis (reference value: 1.80 %). The test is classed as functional. Summed up:
as §1

Test [5] deals with CT26. Nature of the test: Induction of apoptosis in mouse CT26 cells assessed as early apoptotic cells at 40 uM after 48 hrs by Annexin V-FITC/propidium iodide staining-based flow cytometric analysis (reference value: 2.84 %). The format is functional. The procedure, abridged: as §1
Test [6] deals with CT26. Nature of the test: Induction of apoptosis in mouse CT26 cells assessed as late apoptotic cells at 40 uM after 48 hrs by Annexin V-FITC/propidium iodide staining-based flow cytometric analysis (reference value: 6.49 %). The format is functional. Summed up: as §1
The test system of test [7] is HCT-116. Nature of the test: Induction of apoptosis in human HCT116 cells assessed as early apoptotic cells at 10 uM after 48 hrs by Annexin V-FITC/propidium iodide staining-based flow cytometric analysis (reference value: 1.23 %). The test is classed as functional. Summed up: (§2)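 Cells (1–2 × 10^5 per well) seeded in six-well plates 24 h, treated at 0–40 μM for 24 h or 48 h, harvested, washed twice in cold PBS, stained with Annexin V-FITC/PI and analysed by flow cytometry; early (Annexin V only) and late (Annexin V and PI) apoptotic fractions quantified; three experiments.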

In test [8] the test system is HCT-116. Nature of the test: Induction of apoptosis in human HCT116 cells assessed as viable cells at 20 uM after 48 hrs by Annexin V-FITC/propidium iodide staining-based flow cytometric analysis (reference value: 86.7 %). The test is classed as functional. As to conditions: HCT-116, 48 h, read-out: Activity. Summed up: as §2
Test [9] has as its system HCT-116. Nature of the test: Induction of apoptosis in human HCT116 cells assessed as early apoptotic cells at 20 uM after 48 hrs by Annexin V-FITC/propidium iodide staining-based flow cytometric analysis (reference value: 1.23 %). The format is functional. The procedure, abridged:
as §2

In test [10] the test system is HCT-116. Nature of the test: Induction of apoptosis in human HCT116 cells assessed as late apoptotic cells at 20 uM after 48 hrs by Annexin V-FITC/propidium iodide staining-based flow cytometric analysis (reference value: 3.87 %). The format is functional. Summed up: as §2
Test [11] has as its system HCT-116. Nature of the test: Induction of apoptosis in human HCT116 cells assessed as viable cells at 40 uM after 48 hrs by Annexin V-FITC/propidium iodide staining-based flow cytometric analysis (reference value: 86.7 %). The test is classed as functional. As to conditions: HCT-116, 48 h, read-out: Activity. Summed up:
as §2

Test [12] concerns HCT-116. Nature of the test: Induction of apoptosis in human HCT116 cells assessed as early apoptotic cells at 40 uM after 48 hrs by Annexin V-FITC/propidium iodide staining-based flow cytometric analysis (reference value: 1.23 %). The format is functional. Summed up: as §2
Test [13] concerns CT26. Nature of the test: Antimigratory activity against mouse CT26 cells assessed as inhibition of cell migration after 48 hrs by crystal violet staining based Boyden-chamber cell migration assay. The format is functional. The procedure, abridged:
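Boyden chamber, 8 μm pores: 1 × 10^5 cells in serum-free medium above, 10% FBS medium below, compound at various concentrations in both chambers; migration 48 h. Non-migrated cells swabbed off; migrated cells fixed in methanol, stained 0.5% crystal violet 20 min, counted in six random fields under light microscope; expressed as % inhibition versus untreated.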

The subject of test [14] is CT26. Nature of the test: Antiinvasive activity against mouse CT26 cells after 48 hrs by crystal violet staining based light microscopic analysis. The format is functional, cell-based. Summed up:
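Transwell membrane upper surface coated with Matrigel diluted 1:5 in serum-free medium. 5 × 10^4 cells in serum-free medium in upper part, 10% FBS medium below, treated with various concentrations for 48 h. Non-invading cells removed; underside cells fixed in methanol, stained with 0.5% crystal violet, counted by light microscopy; expressed as % inhibition versus untreated.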

For test [15], the target named is Signal transducer and activator of transcription 3 (Homo sapiens) (UniProt P40763). Nature of the test: Inhibition of STAT3 phosphorylation in human HCT116 cells after 48 hrs by Western blot analysis. The test is classed as cell-based. The procedure, abridged:
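HCT116 cells treated 48 h with PEC at 0, 10, 20 and 40 μM, lysed in RIPA. Equal protein by Lowry, SDS-PAGE, PVDF transfer. Block 1 h at 37 °C, anti-Stat3 and anti-p-Stat3 Tyr705 overnight at 4 °C, secondary 1 h, ECL. β-actin loading control; bands quantified by densitometry.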
On the technique in general: Immunoblotting shows a protein as a band on a membrane.

The subject of test [16] is CT26. Nature of the test: Antimetastatic activity against mouse CT26 cells allografted in Balb/c mouse assessed as inhibition of MMP -9 protein expression in tumour tissue at 25 to 50 mg/kg, ip administered daily for 14 days starting from 6 days post implantation by immunohistochemical analysis. The format is functional, organism-based. The procedure, abridged:
(§3)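 Female BALB/c mice (6–8 weeks) injected ip with 5 × 10^5 CT26 cells; from day 6, randomized (eight per group) to ip vehicle, 25 or 50 mg/kg once daily for 14 days. Abdominal circumference and body weight every 3 days; abdominal nodules counted by eye and weighed; spleens assessed; paraffin tumour sections immunostained (Ki-67, MMP-9, p-Stat3) with DAB detection.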

Test [17] concerns the target Signal transducer and activator of transcription 3 (Mus musculus) (UniProt P42227). Nature of the test: Antitumor activity against mouse CT26 cells allografted in Balb/c mouse assessed as inhibition of STAT3 phosphorylation in tumour tissue at 25 to 50 mg/kg, ip administered daily for 14 days starting from 6 days post implantation by immunohistochemical analysis. The test is classed as organism-based. The procedure, abridged: as §3

The subject of test [18] is CT26. Nature of the test: Antimetastatic activity against mouse CT26 cells allografted in Balb/c mouse assessed as decrease in CD11b-positive/Gr1-positive myeloid cells level in peripheral blood at 25 mg/kg, ip administered daily for 14 days starting from 6 days post implantation by flow cytometric analysis (reference value: 33.2 %). The format is functional. Also noted: scale not given: the % may be the effect or the level left.

In test [19] the test system is CT26. Nature of the test: Antimetastatic activity against mouse CT26 cells allografted in Balb/c mouse assessed as decrease in CD11b-positive/Gr1-positive myeloid cells level in tumour at 50 mg/kg, ip administered daily for 14 days starting from 6 days post implantation flow cytometric analysis (reference value: 10 %). Also noted: scale not given: the % may be the effect or the level left. The format is functional.

Active and inactive are the calls of the source. The rule behind the calls is not given here.

Chain of Signal transducer and activator of transcription 3 (Mus musculus) (P42227 whole entry): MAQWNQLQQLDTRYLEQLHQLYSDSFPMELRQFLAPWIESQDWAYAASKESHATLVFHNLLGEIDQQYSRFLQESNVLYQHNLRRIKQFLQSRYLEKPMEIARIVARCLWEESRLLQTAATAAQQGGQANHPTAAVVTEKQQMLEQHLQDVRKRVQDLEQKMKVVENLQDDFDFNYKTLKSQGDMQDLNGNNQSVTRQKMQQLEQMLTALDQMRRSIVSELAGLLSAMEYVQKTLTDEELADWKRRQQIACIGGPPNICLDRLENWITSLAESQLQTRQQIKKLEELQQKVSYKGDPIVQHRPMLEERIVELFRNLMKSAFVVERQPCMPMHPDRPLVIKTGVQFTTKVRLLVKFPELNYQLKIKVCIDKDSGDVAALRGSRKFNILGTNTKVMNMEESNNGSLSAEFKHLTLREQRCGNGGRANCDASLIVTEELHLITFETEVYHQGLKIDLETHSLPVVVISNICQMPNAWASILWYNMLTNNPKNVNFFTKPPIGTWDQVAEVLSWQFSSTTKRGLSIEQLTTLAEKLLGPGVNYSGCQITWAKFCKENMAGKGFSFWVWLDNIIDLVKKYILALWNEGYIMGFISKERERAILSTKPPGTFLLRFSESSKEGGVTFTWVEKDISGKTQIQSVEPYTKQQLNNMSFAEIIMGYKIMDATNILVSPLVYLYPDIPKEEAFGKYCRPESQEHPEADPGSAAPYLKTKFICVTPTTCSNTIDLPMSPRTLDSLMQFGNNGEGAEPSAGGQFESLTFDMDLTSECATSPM
Chain of Signal transducer and activator of transcription 3 (Homo sapiens) (P40763 whole entry): as the sequence (P42227 whole entry) above, with D760E counted along it

As for `COc1ccc(-c2cc(=O)c3c(O)c(OC)c(O)cc3o2)cc1` [PECTOLINARIGENIN], the inhibition entry in the test with SW48 was “Tde”; in the test with CT26 [13] it was “Dose-dependent effect”; in the test with CT26 [14], “Dose-dependent effect”; in test [15] it was “Dose-dependent effect”. Further, the inhibition result (in the test with CT26 [1]; in the test with CT26 [16]; in test [17]) was “Active” throughout. Also, the Activity came to 15.5% with CT26 [2]; 8.14% in the test with CT26 [3]; 1.94% in the test with CT26 [4]; 16.2% in the test with CT26 [5]; 13.4% in the test on CT26 [6]; 5.08% in the test with HCT-116 [7]. The Activity in the test on HCT-116 [9] came out at 8.86%; with HCT-116 [10] it was 7.36%; in the test on HCT-116 [12], 9.42%; with CT26 [18] it was 26.7%; with CT26 [19] it was 6.47%. Also, the viability at 20 µM in the test on HCT-116 [8] stood at 79.2%. The viability at 40 µM with HCT-116 [11] came out at 73.7%.
